Assay outcomes: PubChem BioAssay, several laboratories
Rows were chosen to be rich in hits. Some 2.9% of all compounds tested hit in one or more screens of this group.
PRMT1 FP inh = inhibitors of human PRMT1; Q99873; recombinant PRMT1, activity-based probe fluorescence polarization; 370,000 compounds, 1.3% hits; inhibition, % at 2.79 µM;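 active means inhibition above about 21% made by adding two undisclosed values, limit read from the data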
HTRA1 inh = inhibitors of human serine peptidase HTRA1. AID 504803. Q92743. recombinant HTRA1, FP-rhodamine activity-based probe, fluorescence polarization. 340,000 compounds, 0.5% hits. inhibition, % at 5.96 µM; in the data active means inhibition above about 36%;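 further: 0% = enzyme with DMSO and 100% = wells lacking enzyme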
Target sequence (Q92743 whole entry, looked up): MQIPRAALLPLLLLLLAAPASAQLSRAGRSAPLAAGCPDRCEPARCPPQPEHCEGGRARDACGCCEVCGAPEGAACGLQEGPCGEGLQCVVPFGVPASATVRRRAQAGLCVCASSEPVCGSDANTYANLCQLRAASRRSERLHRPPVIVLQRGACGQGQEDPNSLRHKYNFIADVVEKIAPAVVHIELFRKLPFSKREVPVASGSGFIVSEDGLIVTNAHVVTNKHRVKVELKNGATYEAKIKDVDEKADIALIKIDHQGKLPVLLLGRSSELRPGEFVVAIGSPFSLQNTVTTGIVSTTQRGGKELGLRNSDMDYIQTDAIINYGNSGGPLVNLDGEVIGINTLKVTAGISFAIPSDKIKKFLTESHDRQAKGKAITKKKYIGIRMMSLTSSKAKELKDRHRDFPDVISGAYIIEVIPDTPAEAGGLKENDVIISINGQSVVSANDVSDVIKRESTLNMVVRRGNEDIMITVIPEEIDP
TCR-CD3 inh = blocks the human TCR-CD3 interaction; TAMRA-labeled TCR probe fluorescence, biochemical; inhibition, % at 9.4 µM; 360,000 compounds, 0.37% hits; in the data active means inhibition above about 19%;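 further: recombinant mutant TCR 2C K166C tagged with TAMRA read by polarization; 0% = receptor in buffer alone and 100% = receptor with positive control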
SIAE primary = blocks human sialic acid acetylesterase; AID 1053197; inhibition, % at 9.66 µM; Q9HAT2; SIAE FP-Rh probe binding, fluorescence polarization; 370,000 compounds, 0.69% hits;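 active means inhibition above a cutoff: mean of compounds within the control limits plus 3 SD of those, cut at about 17% in these data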;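 further: 0% = plate median of compound wells and 100% = probe without SIAE protein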
ABHD4 inh = inhibitors of mouse ABHD4; Q8VD66; purified mABHD4, FP-Rh probe fluorescence polarization; inhibition, % at 8.92 µM; 370,000 compounds, 0.54% hits;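 active means inhibition exceeding the mean over every tested compound plus 3 SD, cut at about 30% in these data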;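 further: 0% = plate median of compound wells and 100% = S159A mutant with DMSO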
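Assay system: mABHD4 protein; medium: HEPES pH 7.0, NaCl, Pluronic buffer; dosing: 8.92 µM, single dose; schedule: 45 min + 60 min at 25 °C; signal: FP readout, ex 525 nm / em 598 nm; read-out: normalized percent inhibition of probe labeling; repeats: single replicate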
ATG4B inhibitor = inhibitors of human ATG4B cysteine protease. Q9Y4P1. ATG4B cleavage of LC3-PLA2, NBD-HPC fluorescence, 1 h. inhibition, % at 8.33 µM. 340,000 compounds, 0.51% hits. AID 504462; in the data active means inhibition above about 40%
* marks the source's active call; other numbers are inactive results; · = no result given; ! = repeats disagree.

SMILES	PRMT1 FP inh	HTRA1 inh	TCR-CD3 inh	SIAE primary	ABHD4 inh	ATG4B inhibitor
COc1ccc(OC)c(CN2C(=O)CN(S(C)(=O)=O)CC2(C)c2nnnn2C2CCCC2)c1 (centres undefined)	1.0	·	·	-5.3	4.4	·
CCc1ccc2[nH]c(=O)c(CN(Cc3ccccc3OC)Cc3nnnn3Cc3ccco3)cc2c1	23.4*	-67.0	4.7	-9.9	-23.3	-12.2
O=C(CCc1ccccc1)N[C@H]1[C@H](OC(=O)c2cnccn2)CCC[C@@]12C(=O)N(Cc1ccccc1)c1ccccc12	-2.5	·	·	3.9	-0.8	·
CCCCN1CCN(C(=O)C2CCN(S(=O)(=O)c3ccc4[nH]c(=O)oc4c3)CC2)CC1	1.6	·	·	5.9	-0.8	·
Cc1cc2c(SCC(=O)Nc3cccc(O)c3)ncnc2s1	34.2*	-24.2	9.9	-25.8	-8.5	5.3
Cc1cccc(N2CCN(C(C(=O)NCc3ccccc3)c3ccc(F)cc3)CC2)c1C (centres undefined)	-0.1	·	-1.4	-3.3	2.1	·
CCOC(=O)[C@]12CCCC=C1N(Cc1ccc(OC)cc1)C(=O)[C@@H]2CC(=O)NCc1cccc(C(F)(F)F)c1	0.9	·	·	-4.3	-6.4	·
Cc1ccccc1NC(=O)CC1SCCNC1=O (centres undefined)	22.0*	1.0	-4.9	-2.6	-4.0	-5.4
C[C@@H]1C[C@H]2[C@@H](C)C(=O)N3[C@H](c4ccccc4)[C@H](C)C[C@H]3[C@@H](C)C(=O)N2[C@@H]1c1ccccc1	1.1	·	·	-3.9	10.6	·
O=C(NCCO)c1ccc2nc(-c3ccco3)c(-c3ccco3)nc2c1	65.0*	21.9	25.9*	19.8*	41.9*	5.0
CCC1(C)Cc2ccccc2/C(=C/C(=O)N2CCCCC2)N1 (centres undefined)	22.2*	1.2	4.4	3.0	18.1	4.2
COc1ccc(NC(=S)NC(NC(=O)CCl)C(Cl)(Cl)Cl)c([N+](=O)[O-])c1 (centres undefined)	·	41.8*	·	·	·	-11.1
O=C1CC(=O)N(Cc2ccco2)C(=O)N1	21.9*	-6.8	8.0	-9.4	-4.7	-1.9
CS(=O)(=O)N1CCC[C@]2(CC[C@@H](CCC#N)O2)C1	0.1	·	·	-2.1	6.0	·
CCC(NC(=O)c1ccc2c(c1)c(C)c(C)n2Cc1ccc(Cl)cc1)c1ccccc1 (centres undefined)	3.3	·	·	-4.5	-16.3	·
O=C1CC(=O)N(Cc2ccco2)C(=S)N1	·	-46.9	·	·	·	46.2*
Nc1cc2nsnc2cc1Br	40.4*	36.1	1.9	5.3	19.0	65.2*
O=C(Nc1cc(S(=O)(=O)N2CCOCC2)ccc1O)c1ccc2c(c1)S(=O)(=O)c1ccccc1C2=O	21.5*	-2.9	0.4	1.0	9.2	-26.7
CC1(C)CC2CC(C)(CN2S(=O)(=O)c2ccc(C(=O)Nc3ccc(Cl)c(S(=O)(=O)N4CCOCC4)c3)cc2)C1 (centres undefined)	-3.2	2.9	3.4	-44.4	-11.3	1.6
CCOC(=O)N1CCN(C(=O)C[C@H]2C[C@@]3(C(=O)OC)C(=C[C@H](C(C)C)O[C@@H]3C3CC3)N(CCC3=CCCCC3)C2=O)CC1	0.2	·	·	0.9	1.3	·
CC(C)(C)c1ccc(-c2nnc(SCc3cccc4ccccc34)n2Cc2ccco2)cc1	-0.9	·	·	-7.9	-20.4	·
N#Cc1ccc(Cn2ccc3ccc(-c4ccc5ccn(C(=O)C6CCC6)c5c4)cc32)cc1	0.7	·	·	-0.2	-1.0	·
O=C(NC1CCCC1)c1ccc2nc(-c3ccco3)c(-c3ccco3)nc2c1	·	58.2*	·	·	·	21.1
CC1(C)COC(c2cccn2Cc2ccc(F)cc2Cl)=N1	-1.0	-1.2	4.2	3.5	3.4	1.8
COc1ccc(C2=NN(C(=O)COc3ncnc4ccccc34)C(c3ccco3)C2)cc1 (centres undefined)	-0.6	-11.8	6.1	-8.0	-2.2	-2.6
SMILES	PRMT1 FP inh	HTRA1 inh	TCR-CD3 inh	SIAE primary	ABHD4 inh	ATG4B inhibitor
CCOC(=O)Cn1cc(CN2C(C(=O)OC)CN(Cc3ccc(C)cc3)CCS2(=O)=O)nn1 (centres undefined)	-1.9	·	·	0.9	-4.1	·
CC(C)(C)c1csc(NNC(=O)c2ccc(Br)cc2)n1	23.3*	19.6	0.1	-7.0	-5.2	-6.5
Cc1ccc(NC(=O)CN2C(=O)NC(C)(CCc3ccccc3)C2=O)cc1 (centres undefined)	-3.5	-8.8	1.1	0.9	-1.1	-0.1
CC(=O)Nc1ccc(NC(=O)CSC2=NCCS2)cc1	7.5	4.9	3.9	0.3	5.5	-0.2
CC(=O)/C=C/n1c(=S)oc2ccccc21	22.9*	·	-1.9	6.4	4.0	-11.3
CC(=O)c1c(N2CCOCC2)nc2ccc(Br)cc2c1-c1ccccc1	0.7	·	-4.9	19.4*	3.5	1.1
Nn1c(SCc2c(Cl)cccc2Cl)nnc1-c1n[nH]c2c1CCC2	2.0	·	·	8.8	0.5	·
Cc1cc(NC(=S)Nc2ccc(C)c(Cl)c2)n[nH]1	24.1*	-6.2	-3.1	-4.3	-18.3	39.7
NC(=O)CC(NC(=O)c1ccccc1)c1ccc(N2CCN(c3ccccc3)CC2)c([N+](=O)[O-])c1 (centres undefined)	-0.6	12.5	-1.6	-6.4	-2.9	-9.9
Fc1ccc(CNC(=S)NC2CCCCCC2)cc1	3.9	-10.7	-6.0	-5.4	-7.0	44.5*
CNc1ccccc1C(=O)OCC(=O)c1ccccc1	·	-9.5	·	·	·	33.1
CCc1cccc2cc3c(N)c(C(=O)Nc4ccc(S(=O)(=O)N5CCCC5)cc4)sc3nc12	20.2	-3.7	-7.2	27.4*	7.0	9.2
O=C(NC(=S)Nc1cccc2cc(O)ccc12)c1ccco1	-0.5	-4.1	2.1	6.0	-4.3	-2.4
C/C(Cn1cnc([N+](=O)[O-])n1)=N\NC(=O)c1ccccc1O	-0.2	4.8	2.7	15.2	8.5	-4.4
C[C@H](NC(=O)[C@@H]1CSC2c3ccccc3C(=O)N21)C(=O)NCCc1ccc(F)cc1 (some centres undefined)	24.7*	4.8	-2.2	-5.0	-5.5	-4.8
COc1ccc(S(=O)(=O)/N=C2/C=CC(=O)C(C)=C2C)cc1	·	-1.7	·	·	·	0.7
CCN1CCN(c2nc3c(C)cccn3c(=O)c2/C=C(\C#N)S(=O)(=O)c2ccc(Cl)cc2)CC1	5.1	-13.9	-6.7	-5.1	2.0	37.1
CC(C)c1nnc(NC(=O)c2cccc(NC(=O)C(F)(F)F)c2)s1	21.9*	0.8	-1.6	-5.9	-0.2	-6.2
COc1ccccc1-n1ccnc(SCC(=O)NCc2ccccc2Cl)c1=O	20.4	0.4	5.0	-0.8	-0.5	8.1
C(=N\Nc1nc2ccccc2[nH]1)/c1ccccc1	5.4	-2.6	0.4	12.7	11.4	-0.4
COc1ccc(C(=O)N2CCC(Oc3cccnc3)CC2)c(OC)c1	3.7	·	·	4.8	10.0	·
N#C/C(=C/c1cn(-c2ccccc2)nc1-c1cccc(S(=O)(=O)N2CCOCC2)c1)C(=O)NCc1ccco1	23.5*	1.4	-4.2	-3.3	-1.1	-1.0
Cc1ccc(-c2nn(-c3ccccc3)cc2CO)cc1	2.7	-14.2	-3.6	-6.9	-5.4	-5.1
CC(=O)OCCN(C)c1cc(SC(C)C)c2nonc2c1[N+](=O)[O-]	6.2	-0.5	4.4	-2.0	1.5	-7.8
CCC(COC(=O)c1ccccc1)Oc1cc(NCc2ccccc2)c2ncn(C(C)C)c2c1 (centres undefined)	3.6	20.1	1.5	7.2	31.0*	22.0
